Where “and” joins values, the source holds several entries; their conditions need not be identical. Identical values can stand only once. Marks after values point to notes of the source that are not given here.
Assays:
Type in all cases: in vitro ADME
UGT2B7 = target: T1, UGT2B7 (Homo sapiens, UniProt P16662); assay: Screening of recombinant UGT2B7 for glucuronidation activity; settings: 250 μM substrate, 5 μg protein, 60 min, 37 °C
T1 sequence (P16662 24-529): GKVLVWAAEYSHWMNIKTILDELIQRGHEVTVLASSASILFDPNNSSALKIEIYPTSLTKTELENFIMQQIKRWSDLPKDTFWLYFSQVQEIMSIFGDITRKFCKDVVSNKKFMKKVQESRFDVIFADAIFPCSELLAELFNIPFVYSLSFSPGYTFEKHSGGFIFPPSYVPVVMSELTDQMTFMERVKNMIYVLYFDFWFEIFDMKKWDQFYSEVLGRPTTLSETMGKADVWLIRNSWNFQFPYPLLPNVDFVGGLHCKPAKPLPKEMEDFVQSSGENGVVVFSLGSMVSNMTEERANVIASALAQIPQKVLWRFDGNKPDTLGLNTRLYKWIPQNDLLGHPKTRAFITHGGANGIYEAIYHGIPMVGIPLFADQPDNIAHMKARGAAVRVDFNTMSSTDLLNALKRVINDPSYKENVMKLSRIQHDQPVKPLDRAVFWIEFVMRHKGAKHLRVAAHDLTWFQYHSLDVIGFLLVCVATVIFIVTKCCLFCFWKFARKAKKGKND
Procedure, shortened: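 UGT1A1, 1A3, 1A4 and 1A6–1A10 were His-tagged and expressed in baculovirus-infected Sf9 cells; UGT2B4, 2B7, 2B15 and 2B17 were commercial membranes run per supplier protocol. 5 μg membrane protein with 250 μM substrate, 2 mM UDP-GlcUA, Tris–HCl pH 7.4, MgCl2, saccharolactone, 2% DMSO; 37 °C, 60 min; no-substrate controls. Products measured by HPLC-UV/vis; β-glucuronidase hydrolysis separated O- from carboxyl glucuronides.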

UGT1A1 = target: T2, UGT1A1 (Homo sapiens, UniProt P22309); assay: Steady state kinetics of glucuronidation by recombinant UGT1A1
T2 sequence (P22309 26-533): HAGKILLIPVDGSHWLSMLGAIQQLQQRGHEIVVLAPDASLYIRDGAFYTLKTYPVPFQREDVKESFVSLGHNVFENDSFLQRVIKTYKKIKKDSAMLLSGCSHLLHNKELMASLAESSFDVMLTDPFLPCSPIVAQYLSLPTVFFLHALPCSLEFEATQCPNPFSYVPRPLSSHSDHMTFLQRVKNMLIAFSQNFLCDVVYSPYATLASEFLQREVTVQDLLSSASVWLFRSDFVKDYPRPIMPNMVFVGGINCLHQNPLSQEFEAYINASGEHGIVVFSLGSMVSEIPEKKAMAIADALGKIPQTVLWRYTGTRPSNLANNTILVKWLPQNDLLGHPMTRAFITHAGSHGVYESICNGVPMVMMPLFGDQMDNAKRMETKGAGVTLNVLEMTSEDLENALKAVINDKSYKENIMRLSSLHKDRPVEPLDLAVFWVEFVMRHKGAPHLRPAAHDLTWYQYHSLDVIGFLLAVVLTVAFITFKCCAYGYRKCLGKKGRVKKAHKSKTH

UGT1A7 = target: T3, UGT1A7 (Homo sapiens, UniProt Q9HAW7); assay: Steady state kinetics of glucuronidation by recombinant UGT1A7
T3 sequence (Q9HAW7 26-530): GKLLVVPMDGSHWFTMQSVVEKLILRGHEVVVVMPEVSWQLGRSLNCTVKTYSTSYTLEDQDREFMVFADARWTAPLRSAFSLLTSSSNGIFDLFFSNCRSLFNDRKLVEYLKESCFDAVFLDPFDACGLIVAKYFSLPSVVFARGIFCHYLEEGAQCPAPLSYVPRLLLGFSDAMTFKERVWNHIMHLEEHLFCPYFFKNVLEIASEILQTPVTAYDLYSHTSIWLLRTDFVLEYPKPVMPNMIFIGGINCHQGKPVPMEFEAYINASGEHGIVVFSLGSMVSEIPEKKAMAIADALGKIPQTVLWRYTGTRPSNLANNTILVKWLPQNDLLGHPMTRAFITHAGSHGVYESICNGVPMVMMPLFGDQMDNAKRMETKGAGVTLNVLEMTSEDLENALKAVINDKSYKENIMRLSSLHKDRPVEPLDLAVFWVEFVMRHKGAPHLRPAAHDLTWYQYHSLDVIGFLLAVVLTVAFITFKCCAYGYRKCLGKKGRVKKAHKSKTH

UGT1A9 = target: T4, UGT1A9 (Homo sapiens, UniProt O60656); assay: Steady state kinetics of glucuronidation by recombinant UGT1A9
T4 sequence (O60656 26-530): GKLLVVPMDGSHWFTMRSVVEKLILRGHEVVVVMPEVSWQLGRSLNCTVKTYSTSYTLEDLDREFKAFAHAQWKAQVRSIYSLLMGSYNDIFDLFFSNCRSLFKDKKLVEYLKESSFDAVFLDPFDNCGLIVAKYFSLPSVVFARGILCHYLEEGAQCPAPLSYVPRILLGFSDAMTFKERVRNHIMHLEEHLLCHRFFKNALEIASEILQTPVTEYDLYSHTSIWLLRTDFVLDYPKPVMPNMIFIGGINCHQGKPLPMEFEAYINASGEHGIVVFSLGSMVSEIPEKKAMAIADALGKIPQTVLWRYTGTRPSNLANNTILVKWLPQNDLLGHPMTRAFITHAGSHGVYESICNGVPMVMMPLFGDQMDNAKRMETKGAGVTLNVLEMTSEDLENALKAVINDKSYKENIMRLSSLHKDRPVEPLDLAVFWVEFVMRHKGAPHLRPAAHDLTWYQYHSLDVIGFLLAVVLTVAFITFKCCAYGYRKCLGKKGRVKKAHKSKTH

[1] = Glucuronidation by human intestinal microsomes; settings: 0.25 mM substrate, 60 min
Procedure, shortened: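 Microsomes from individual human livers (10 donors), a pooled liver sample and hepatosomes, or from intestines (13 donors). Substrate dried from ethanol, redissolved in DMSO and sonicated. Incubated 37 °C, 60 min; ethanol stop, centrifuged. Glucuronides measured by reversed-phase HPLC-UV; nmol/mg/min, median and range.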

COc1cc(/C=C/c2cc([N+](=O)[O-])c(O)c([N+](=O)[O-])c2)cc(OC)c1 [DNR-1, (E)-4-(3,5-dimethoxystyryl)-2,6-dinitrophenol]
glucuronidation activity (glucuronide formed) (UGT2B7): No activity

COc1ccc(/C=C(/C(=O)O)c2cc(OC)c(OC)c(OC)c2)cc1O [NI-12a, (E)-3-(3-hydroxy-4-methoxyphenyl)-2-(3,4,5-trimethoxyphenyl)acrylic acid]
NI-12a-COO-gluc formation (UGT1A1; COO-glucuronide): too low to be assessed
NI-12a-O-gluc formation (UGT1A1; O-glucuronide): not produced
NI-12a-COO-gluc formation (UGT1A7; COO-glucuronide): not produced
kinetic model (UGT1A7; NI-12a-O-gluc formation): uncompetitive substrate inhibition and USI
Ks (UGT1A7; NI-12a-O-gluc formation, USI model): 242 ± 133 µM
NI-12a-COO-gluc formation (UGT1A9; COO-glucuronide): not produced
Vmax (UGT1A9; NI-12a glucuronidation): 8.3 nm/mg protein/min
catalytic efficiency, ratio Vmax/Km (UGT1A9; NI-12a glucuronidation): 35 µL/min/mg
Vmax (UGT1A9; NI-12a-O-gluc formation): 8.3 nmol/mg/min and 8.3 ± 0.52 nmol/mg/min
kinetic model (UGT1A9; NI-12a-O-gluc formation): Michaelis–Menten and M–M
glucuronidation activity ([1]; donors HI27, HI28, HI29, and HI54): failed to display glucuronidation activity
metabolites produced ([1]; donors HI34, HI36, HI40, and HI41): only one (the hydroxyl) metabolite
metabolites produced ([1]; remaining donors with activity): two (hydroxyl and carboxyl) metabolites

COc1ccc(C=Cc2cc(OC)cc(OC)c2/C=N/O)cc1 [NI-ST-05, (E)-2,4-dimethoxy-6-(4-methoxystyryl)benzaldehyde oxime]
kinetic model (UGT1A1; NI-ST-05–N–O-gluc formation, estimated based on an incomplete data set): M–M ^b
Vmax (UGT1A1; NI-ST-05–N–O-gluc formation, estimated based on an incomplete data set, assuming M–M kinetics): 0.21 ± 0.02 ^b nmol/mg/min
NI-ST-05–N–O-gluc formation (UGT1A7; N–O-glucuronide): not produced
kinetic model (UGT1A9; NI-ST-05–N–O-gluc formation): did not fit any of the kinetic models tested
Km at 60 min (UGT1A9; human, pH 7.4): < 5 µM
glucuronidation activity (glucuronide formed) (UGT2B7): inactive
metabolites produced ([1]; all other donors (than HI27, HI29, HI30)): one metabolite
glucuronidation activity ([1]; donors HI27, HI29, and HI30): failed to display glucuronidation activity

From PMC4002122 (Chemical Research in Toxicology, 2014)
